The labels stand for the following.
B1: tRNA (parent)
chain: GUUCCGUUGGCGUAAUGGUAACGCGUCUCCCUCCUAAGGAGAAGACUGCGGGUUCGAGUCCCGUACGGAACG

Variants at the floor of the assay were thinned out.

This note sets out measurements from the RNAGym collection of RNA variant scans (doi:10.1126/science.aae0568).

The variants in the data set derive from B1. Kind of data set: yeast fitness relative to wild type (ratio to wild type); higher = fitter; tRNA-Arg(CCU), competitive growth, 37 C, YPD. The gist of the method: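 Gene amplicons from the start population and from each of six end populations were read by 100-nucleotide paired-end sequencing. Those end populations came from pooled Saccharomyces cerevisiae strains carrying tRNA-Arg(CCU) gene variants at the native locus, competed in YPD at 37°C for 24 hours. Fitness relative to wild type was worked out from changes in genotype frequencies. Genotypes needed ≥ 100 starting reads, and estimates < 0.5 were set to 0.5.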
For C29G G48A C55G A57G, the yeast fitness is not above 0.5.
Under C29U C31G C33A stands 0.648; under C30A A42C A70C, 0.819; under C29U C31U U59C C66U A70C, 0.55.
The result for C29U A42C G67C reads 0.505; that for C29U C49G, 0.739; that for C29G U47A, 0.561.
In the case of C29G U47G, the yeast fitness was determined as 0.707.
C30A C31U A36G G50A C66U: the yeast fitness is not above 0.5.
Under C29G G38A A43U stands 0.689.
On to C29G G44C C49G C61G, for which the yeast fitness is not above 0.5.
Turning to C29U C60G C62U, the yeast fitness stood at 0.546.
Turning to C29G G48C C49U C61A, the yeast fitness is not above 0.5.
Under C30A A43U A65U stands 0.608.
For the variant C29G G58A, the yeast fitness came out at 0.68.
With C29U C60U, the yeast fitness was 0.758.
As for C29U C60G, the yeast fitness is 0.515.
The result for C29U C60A reads 0.627; that for C29U C30U U59A, not above 0.5.
Under C30A A40G C66A stands not above 0.5; under C29U C49U C61A, not above 0.5; under C29U C49U C61U, 0.532.
The result for C29U G44C G68A reads 0.57.
Regarding C29U U32G A43U G44C, the yeast fitness is not above 0.5.
For C29U A36C C46U U53A, the yeast fitness was not above 0.5.
For the variant C29G U54G, the yeast fitness is 0.563.
For the variant C29G U54A, the yeast fitness is not above 0.5.
As for C30A C31U C66U A69U, the yeast fitness is not above 0.5.
As to C29G U47G G63A A70U, the yeast fitness is not above 0.5.
For the variant C29U C33G G44C, the yeast fitness was not above 0.5.
The result for C29U G48C G50A reads not above 0.5; that for C29U G38A G48C C66U, not above 0.5.
With C29G C49U G68A, the yeast fitness was not above 0.5.
Regarding C29G C55A U64C, the yeast fitness was not above 0.5.
On to C30A C34U G58C, for which the yeast fitness was not above 0.5.
Take C29U A40U G56C A69C: the yeast fitness stood at 0.519.
In the case of C29G C55U A65G C66A, the yeast fitness is not above 0.5.
As for C29U G38C A43U U53G G63C, the yeast fitness is not above 0.5.
The result for C29G U53C C61G G67A A69C reads not above 0.5; that for C30A A43C A65G, 0.97.
The result for C30A A40G reads 0.979; that for C30A A40U, 0.819; that for C29U U35C A37C, not above 0.5.
For the variant C29G C55A U64A A65C, the yeast fitness is not above 0.5.
C29U C46G U54C G56C: the yeast fitness was not above 0.5.
Turning to C29G G48A C49U, the yeast fitness is not above 0.5.
Under C29U A36C A45U U54C stands not above 0.5; under C29U C31A C55U A57C, 0.62; under C29U C33G A40C A57G, not above 0.5.
Under C29U G58A stands 1.02; under C30A A43U G58C U64G, not above 0.5; under C29U C31U U54G, 0.522.
Turning to C29U G44A, the yeast fitness was found to be 0.818.
With C29U U32C C46A, the yeast fitness amounted to 0.521.
Regarding C29G G58C A65C, the yeast fitness is not above 0.5.
With C29G G44C, the yeast fitness came to 0.755.
As to C29U U35G C62U, the yeast fitness is not above 0.5.
Take C29G G39A G41A: the yeast fitness was not above 0.5.
For the variant C29U G56C, the yeast fitness worked out at 0.595.
The result for C29U G56A reads 0.765; that for C30A C34G A45U, not above 0.5.
Turning to C29G C49G U53G A57G, the yeast fitness was not above 0.5.
Consider C29U G50C, for which the yeast fitness was 0.664.
As to C29G C49G, the yeast fitness is 0.563.
The result for C29G C49U reads 0.718; that for C29U A42C, 0.676; that for C29U A42U, 0.769.
Take C29U A42G: the yeast fitness is 0.975.
For the variant C29G U32G G38A U53C, the yeast fitness was 0.566.
Consider C29U C30U C61A, for which the yeast fitness is not above 0.5.
On to C29G U32C A36U C61G, for which the yeast fitness was not above 0.5.
For C29U G63A A69U, the yeast fitness amounted to 0.641.
With C29U A57G, the yeast fitness was 0.908.
With C29U A40U A65U, the yeast fitness is 0.584.
As for C29G U47A U59A A69G, the yeast fitness was not above 0.5.
For the variant C29U G50C C60A, the yeast fitness was not above 0.5.
As for C29G G48C, the yeast fitness was 0.563.
C29G G48A: the yeast fitness came to 0.586.
For C29G C55U U59G, the yeast fitness was not above 0.5.
On to C29G C55G A57G A70C, for which the yeast fitness was not above 0.5.
With C30A C34G A65U, the yeast fitness was not above 0.5.
Turning to C29G U35G G41C C62U U64A, the yeast fitness came out at 0.602.
As to C29U A40C C66U, the yeast fitness amounted to 0.642.
For C29G U35G C60G C62G, the yeast fitness is not above 0.5.
The result for C29U C31U A42C A69C reads 0.673.
As for C29G G51C, the yeast fitness is 0.55.
Under C30A C31G G67C stands 0.546.
For the variant C29U A37C C49U C55G G68C, the yeast fitness is not above 0.5.
On to C29G G50C, for which the yeast fitness was 0.607.
Consider C29G U35G, for which the yeast fitness is not above 0.5.
For C29G U35A, the yeast fitness is 0.582.
Turning to C29G U35C, the yeast fitness was 0.522.
C29G U32G G38A U53C C66U: the yeast fitness is not above 0.5.
On to C29G G50A A65U, for which the yeast fitness is not above 0.5.
C29U C34G C55U C61G: the yeast fitness is 0.508.
The result for C30A A45U C49A G50A G63U A70U reads not above 0.5; that for C29U C34U A57C G63A A70G, not above 0.5; that for C29U C33U U54A G56A, not above 0.5.
On to C29U A36C, for which the yeast fitness turned out to be 0.531.
C29U A36G: the yeast fitness came out at 0.842.
On to C29U A36U, for which the yeast fitness worked out at 0.567.
Consider C30A C31U A36G C55U, for which the yeast fitness was not above 0.5.
Turning to C29G G56A A69U, the yeast fitness was not above 0.5.
Regarding C29U A45U U54A, the yeast fitness was not above 0.5.
Take C30A C46G G51A: the yeast fitness stood at 0.593.
C29U C31G C34G A37C C46A G50A A57U C66U: the yeast fitness was not above 0.5.
Take C29G U32G G38A G48C G67U A69C: the yeast fitness is not above 0.5.
Regarding C29G C61A C62U, the yeast fitness is not above 0.5.
With C29G C55G A57G, the yeast fitness came to 0.593.
Turning to C29G C49A C60A, the yeast fitness stood at 0.572.
As to C29U C33U C61G, the yeast fitness was not above 0.5.
In the case of C29G G58C A69U, the yeast fitness came to 0.607.
Turning to C30A C34A C49U, the yeast fitness is not above 0.5.
In the case of C30A C33G A45U U59C, the yeast fitness is 0.543.
As for C30A A42G, the yeast fitness came to 0.809.
Under C29U C31A U53G stands not above 0.5; under C30A C46G G56A, 0.74; under C30A C31U A45C C55G, 0.522.
C29U G51C C55U: the yeast fitness was not above 0.5.
As to C30A A37C C60A G67C, the yeast fitness is not above 0.5.
As to C29U C34U, the yeast fitness was found to be 0.716.
Under C29U C34G stands 0.603; under C29U G48A G56C, 0.536.
The result for C29U A36U C66G reads not above 0.5; that for C29G U35G C61U, 0.552.
For C29G C61G C66G, the yeast fitness was found to be 0.558.
The result for C29U C31G G44C reads not above 0.5; that for C29U C66G, 0.732; that for C30A A69U, 0.963.
Consider C29U A37C C55A G58A, for which the yeast fitness is not above 0.5.
For the variant C29G U35A A36C A65G C66G, the yeast fitness is not above 0.5.
For the variant C29U G38C G63A, the yeast fitness is not above 0.5.
The result for C29U C34G A36C reads not above 0.5.
For the variant C29G C60G, the yeast fitness came to 0.851.
As for C29G U47C C49G C60G, the yeast fitness is 0.648.
The result for C30A A57U C61A A69G reads not above 0.5; that for C29U C33A C34U C46G C66U, 0.56.
The result for C30A A42C G56A A57U reads 0.558; that for C30A A42G G50A C62U, not above 0.5; that for C29U A65C, 0.751.
Consider C29U A65G, for which the yeast fitness turned out to be 0.934.
With C29U A37U G67A, the yeast fitness was found to be 0.643.
For C30A C31U C33U A37C, the yeast fitness was not above 0.5.
Under C30A A43G stands 0.958; under C30A A43U, 0.936; under C30A A65C C66U, not above 0.5.
In the case of C30A A43U C55G G63C G67C, the yeast fitness is not above 0.5.
C29U A42U U64C C66U A69U: the yeast fitness was not above 0.5.
Consider C30A A45U C49A G51A C62G, for which the yeast fitness is not above 0.5.
As to C29U A70U, the yeast fitness amounted to 0.827.
Regarding C29U U35C A65U, the yeast fitness is not above 0.5.
On to C30A C33A C62A, for which the yeast fitness is not above 0.5.
For C30A C31G C49A C60U G67A, the yeast fitness was found to be 0.526.
With C29U U35C A37C A65G C66A, the yeast fitness was not above 0.5.
In the case of C29G G39C A70U, the yeast fitness was found to be 0.633.
For the variant C29G G44A A57U, the yeast fitness came to 0.553.
Take C30A A37G: the yeast fitness stood at 0.86.
With C29U A37G A65U, the yeast fitness was not above 0.5.
Under C29G C62A C66U stands not above 0.5.
C29U G67A A70U: the yeast fitness worked out at 0.52.
Take C30A A37G C55U A57G U64A: the yeast fitness is not above 0.5.
Regarding C29U A45G, the yeast fitness amounted to 0.98.
Under C29U A45U stands 0.928.
C29G C49A C55A C61U: the yeast fitness is not above 0.5.
The result for C29U A37U reads 0.734; that for C29U A37G, 0.729; that for C30A A42G G44A, 0.704.
